Molecules are shown by their SMILES.

Broadly, the inhibition is the drop in the measured response relative to a control, in per cent.

Common to all, as to type: functional, tissue-based
In assay [1] the target is Histamine H1 receptor (Cavia porcellus) (UniProt P31389). Kind of assay: Antagonist activity at histamine H1 receptor in Dunkin-Hartley guinea pig ileum assessed as inhibition of histamine-induced contractions at 3 umol/L. Conditions: at 3 µM. In outline: (§1)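 Ileum segments (2 cm) were taken from stunned animals and mounted in an organ bath under 1 g initial load. The bath held Tyrode's solution at 37 °C, continuously oxygenated. After 20 min stabilization, noncumulative submaximal histamine stimuli were given. Isometric contractions were recorded without compound and after 3-5 min incubation with compound.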

The target is the same in assay [2]. Kind of assay: Antagonist activity at histamine H1 receptor in Dunkin-Hartley guinea pig ileum assessed as inhibition of histamine-induced contractions at 10 umol/L. Conditions: at 10 µM. In outline: as §1
The target is the same in assay [3]. Nature of the assay: Antagonist activity at histamine H1 receptor in Dunkin-Hartley guinea pig ileum assessed as inhibition of histamine-induced contractions at 30 umol/L. Conditions: at 30 µM. Summed up: as §1

Chain of Histamine H1 receptor (Cavia porcellus) (P31389 whole entry): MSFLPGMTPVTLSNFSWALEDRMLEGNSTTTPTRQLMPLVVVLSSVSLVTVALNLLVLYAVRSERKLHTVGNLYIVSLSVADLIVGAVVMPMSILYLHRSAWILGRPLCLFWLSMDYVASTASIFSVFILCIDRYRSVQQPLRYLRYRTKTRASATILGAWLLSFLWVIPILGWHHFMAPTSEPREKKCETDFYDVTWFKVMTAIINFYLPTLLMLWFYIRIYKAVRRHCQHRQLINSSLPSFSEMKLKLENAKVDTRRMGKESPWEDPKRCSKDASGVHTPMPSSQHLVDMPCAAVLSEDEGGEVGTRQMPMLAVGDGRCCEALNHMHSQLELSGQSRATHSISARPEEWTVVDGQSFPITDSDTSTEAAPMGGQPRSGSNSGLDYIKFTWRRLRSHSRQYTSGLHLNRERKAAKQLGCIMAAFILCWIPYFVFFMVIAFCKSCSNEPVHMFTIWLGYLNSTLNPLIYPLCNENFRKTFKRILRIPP

In the case of `COc1cc(/C=C2\OC(=O)C=C2CN2CCC(=C3c4ccc(Cl)cc4CCc4cccnc43)CC2)cc(OC)c1OC`, the results for the inhibition in assay [1], in assay [2] and in assay [3] were 4.23%, 32.9% and 52.8%, respectively.
`COc1ccccc1/C=C1\OC(=O)C=C1CN1CCC(=C2c3ccc(Cl)cc3CCc3cccnc32)CC1`: the inhibition is 29.4% in assay [1], 59.2% in assay [2] and 87.8% in assay [3].
For `CS(=O)(=O)c1ccc(/C=C2\OC(=O)C=C2CN2CCC(=C3c4ccc(Cl)cc4CCc4cccnc43)CC2)cc1`, the results for the inhibition in assay [1], in assay [2] and in assay [3] were 12.4%, 50.4% and 71.9%, respectively.
For the molecule `Clc1ccc2c(c1)CCc1cccnc1C2=C1CCNCC1`, the inhibition was 47.4% in assay [1], 77.7% in assay [2] and 80.4% in assay [3].
For `O=C1C=C(CN2CCC(=C3c4ccc(Cl)cc4CCc4cccnc43)CC2)CO1`, in that order: 33.4%, 79% and 94.8%.
Take `O=C1C=C(CN2CCC(=C3c4ccc(Cl)cc4CCc4cccnc43)CC2)C(C(O)c2ccccc2)O1` (configuration not stated): the inhibition in assay [1] is 42.7%.
Turning to `COc1cc(/C=C2\OC(=O)C=C2CN2CCC(=C3c4ccc(Cl)cc4CCc4cccnc43)CC2)ccc1O`, the inhibition came to 4.67% in assay [1], 42.5% in assay [2] and 62.6% in assay [3].
Consider `O=C1C=C(CN2CCC(=C3c4ccc(Cl)cc4CCc4cccnc43)CC2)/C(=C/c2ccc(Cl)cc2)O1`, for which the inhibition in assay [1] amounted to 37%; in assay [2] it was 51.3%; in assay [3], 66.7%.
The like results for `CN(C)c1ccc(/C=C2\OC(=O)C=C2CN2CCC(=C3c4ccc(Cl)cc4CCc4cccnc43)CC2)cc1` were, in that order, 61.6%, 77.6% and 82.3%.
The like results for `COc1ccccc1C(O)C1OC(=O)C=C1CN1CCC(=C2c3ccc(Cl)cc3CCc3cccnc32)CC1` (configuration not stated) were, in that order, 40.8%, 61.5% and 74.1%.
Turning to `O=C1C=C(CN2CCC(=C3c4ccc(Cl)cc4CCc4cccnc43)CC2)/C(=C/c2ccc(F)cc2)O1`, the inhibition in assay [1] was found to be 6.99%; in assay [2], 19%; in assay [3] it was 30.6%.
In the case of `CCOC(=O)N1CCC(=C2c3ccc(Cl)cc3CCc3cccnc32)CC1`, the inhibition in assay [1] is 15.7%; in assay [2] it was 33.4%; in assay [3] it was 64.7%.
For `O=C1C=C(CN2CCC(=C3c4ccc(Cl)cc4CCc4cccnc43)CC2)/C(=C/c2ccc(O)cc2)O1`, in that order: 3.54%, 41% and 65.6%.
